Compound activity deposited in PubChem by The Scripps Research Institute Molecular Screening Center.
OX1R antag-1 – OX1R (HCRTR1) antagonists, primary screen, fluorescence, CHO/OX1R cells, Fluo-8 calcium, orexin A | Orexin/Hypocretin receptor type 1 (Homo sapiens), O43613 | inhibition, % at 5 µM | 0.43% of 330,000 active | Fluo-8 calcium fluorescence | AID 434989, 2010;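 active = inhibition above its plate's threshold, mean inhibition of all tested compounds on the plate plus 3 SD, cut at about 37% in these data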;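 note: 0% = orexin A challenge wells and 100% = SB-334867-A antagonist wells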
TAAR1 ag – human TAAR1 agonists, primary screen, Fluo-8 calcium fluorescence, CHO RD-HGA16 cells; Trace amine-associated receptor 1 (Homo sapiens), Q96RJ0; vehicle wells 0%, saturating PEA agonist 100%; activation, % at 3 µM; 0.99% of 360,000 active; AID 624467, 2012;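 active = activation above the mean activation of all test compounds in the run plus 3 SD, cut at about 38% in these data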
Target sequence (Q96RJ0 whole entry, looked up): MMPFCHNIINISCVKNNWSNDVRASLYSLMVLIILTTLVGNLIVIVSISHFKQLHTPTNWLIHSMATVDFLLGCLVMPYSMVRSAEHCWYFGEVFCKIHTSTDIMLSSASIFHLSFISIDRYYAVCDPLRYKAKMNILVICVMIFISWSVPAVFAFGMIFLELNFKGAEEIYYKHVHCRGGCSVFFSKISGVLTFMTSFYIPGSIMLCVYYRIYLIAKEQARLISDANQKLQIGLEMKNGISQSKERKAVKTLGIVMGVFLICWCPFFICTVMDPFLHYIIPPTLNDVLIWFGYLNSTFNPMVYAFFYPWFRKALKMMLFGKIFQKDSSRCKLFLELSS
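test system = CHO RD-HGA16 cells carrying human TAAR1 plus Gα16 | schedule = 17-24 h seeding, 75 min 37 °C dye, 30 min RT | compound dosing = 3 µM single concentration | control set = DMSO and PEA EC100 | replicates = n 1 | signal = Fluo-8 fluorescence, 5 s baseline then 140 s kinetic read | measure = percent activation vs PEA EC100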
TAAR1 antagonist – human TAAR1 antagonists, primary screen, Fluo-8 calcium fluorescence, CHO RD-HGA16 cells. inhibition, % at 3 µM. Trace amine-associated receptor 1 (Homo sapiens), Q96RJ0. antagonist. AID 624466, 2012. 1.5% of 360,000 active;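 active = inhibition above a per-plate cutoff, the mean inhibition of test compounds on that plate plus 3 SD, cut at about 49% in these data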;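 note: 0% = DMSO plus EC80 beta-PEA response and 100% = DMSO alone without agonist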
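test system = CHO RD-HGA16 cells bearing hTAAR1 | replication = singlicate | controls = DMSO-only wells and EC80 β-PEA-stimulated wells | reagent = EC80 β-phenethylamine stimulus | read-out basis = percent inhibition of PEA-evoked calcium signal, max/basal emission ratio | schedule = seeding 17-24 h prior, 75-min 37 °C, 30-min RT dye loading | signal = kinetic Fluo-8 calcium fluorescence measurement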
CHO parental Ca – ATP-evoked calcium signal inhibitors, parental CHO, primary screen, counter-screen for OX1R antagonist project, cell-based, fluorescence, Fluo-8 calcium dye; parental CHO-K1, ATP-induced calcium, Fluo-8 fluorescence; inhibition, % at 5.6 µM; 0.63% of 330,000 active; AID 463079, 2010;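 active = inhibition above that plate's mean sample inhibition plus 3 SD, cut at about 26% in these data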;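 note: 0% = ATP-challenged DMSO wells and 100% = DMSO wells without ATP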
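Material: parental CHO cells / Compound: single nominal dose of 5.6 µM per compound / Signal: Fluo-8 fluorescence / Replicates: singlicate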
OX1R antag-2 – antagonists of human orexin 1 receptor (OX1R) | Orexin/Hypocretin receptor type 1 (Homo sapiens), O43613 | OX1R-expressing cells, FRET antagonist read-out | inhibition, % at 6.6 µM | 1.8% of 330,000 active; in the data active = inhibition mostly above about 38%, no sharp cut-off; inactive = mostly below about 40%;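 note: 0% = agonist challenge alone and 100% = reference antagonist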
GPR7 antagonist – GPR7 receptor antagonists, primary screen, cell-based, fluorescence, single concentration. GPR7-expressing cells, fluorescence antagonist assay. inhibition, % at 4.4 µM. 1.1% of 290,000 active; in the data active = inhibition above about 16%, passing the limit was not always enough;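 note: cells stimulated with the agonist NPW; 0% = agonist with vehicle and 100% = vehicle without agonist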
* marks the source's active call; other numbers are inactive results; . = no result shown. In the library only some 4.6% were active in any assay of this set; here they are far more common.

SMILES	OX1R antag-1	TAAR1 ag	TAAR1 antagonist	CHO parental Ca	OX1R antag-2	GPR7 antagonist
Cc1ccc(NC(=O)c2ccc([N+](=O)[O-])o2)c(C)c1	-11	3	3	-2	29	-14
COCCCN1C(=O)C(CC(=O)NCCCN(C)C)CC(C(=O)N2CCCCCC2)=C1C (configuration not stated)	.	1	-5	.	.	.
CCS(=O)(=O)N1CCC(C(=O)OCC(=O)c2ccc(Br)cc2)CC1	-31	6	-4	50*	12	-14
CC(=O)OC[C@@H]1CN(Cc2cccc(C(F)(F)F)c2)C[C@H](n2cnc3c(N4CCOCC4)ncnc32)O1	.	-1	-14	.	.	.
Cc1cccc(NC(=O)CCc2ccc(C)o2)c1	-32	2	-23	-1	36	-6
CCN(CC(=O)NCc1ccc(F)cc1)C(=O)c1ccc2c(c1)OCO2	-12	11	-8	-4	2	.
COc1cccc(-c2cc(C(=O)N3CCN(c4ncccn4)CC3)c3ccccc3n2)c1	-19	15	56*	-12	8	-2
CN(C)CCN1C(=O)C(O)=C(C(=O)c2cc3ccccc3o2)C1c1ccccn1 (configuration not stated)	-7	.	.	8	49*	15
O=C(CCCNS(=O)(=O)c1cccc2nsnc12)NC1CCCCC1	-20	1	8	-12	80*	4
CNC(=O)c1ccc(NC(=O)Nc2ccccc2)cc1	-10	40*	10	-4	14	2
CCOc1cc(S(=O)(=O)N2CCN(CC)CC2)ccc1Cl	-13	1	8	-20	11	-9
CC(C)C[C@H]1COc2cc(Br)ccc2S(=O)(=O)N1Cc1cccc(Cl)c1	.	0	-30	.	.	.
Cc1cc(C)c(C#N)c(SCc2[nH]nc3c2C(c2ccc(F)cc2)C(C#N)=C(N)O3)n1 (configuration not stated)	-33	8	-6	-17	75*	16
COc1cccc(NC(=O)CCN2C(=O)c3ccc([N+](=O)[O-])cc3C2=O)c1	-23	9	-12	-10	50*	5
Cn1cnc2ccc([N+](=O)[O-])cc2c1=O	-13	1	9	-7	75*	-1
Cc1ccsc1-c1nc(CSCC(=O)N2CCN(c3ccccc3)CC2)c(C)o1	-16	-1	18	3	38*	11
Cc1cccc(NC(=O)c2ccc(Cl)c(S(=O)(=O)N3CCCC3)c2)n1	-26	3	-5	-16	28	-13
Cc1nc(Nc2ccc(Cl)c(Cl)c2)sc1C(=O)Nc1ccccc1	-16	7	34	8	69*	-10
COc1ccc2c(c1)[C@@H](NC(=O)c1ccncc1)[C@H](C)[C@H]2c1ccccc1	.	-2	-31	.	.	.
CC(=O)OC[C@@H]1CN(Cc2cccc(C(F)(F)F)c2)C[C@H](n2cnc3c(NCc4ccco4)ncnc32)O1	.	9	56*	.	.	.
Nc1ccn([C@@H]2O[C@H](C(=O)N[C@H](Cc3ccccc3)C(=O)NCc3cccc4c3OCO4)[C@@H](O)[C@H]2O)c(=O)n1	.	0	5	.	.	.
Cc1n[nH]c(C)c1CCCCOc1ccccc1[N+](=O)[O-]	-11	0	4	48*	59*	8
O=C1C=CC(=O)N1c1cccc(-c2ccccc2)c1	45*	15	69*	27	24	1
COc1cccc(CNS(=O)(=O)c2ccc(S(=O)(=O)NC3CC3)cc2)c1	-4	6	9	2	23	0
O=C(Nc1nccs1)[C@@H]1CCCN1S(=O)(=O)c1ccccc1F	.	2	-14	.	.	.
[O-][n+]1c2c(c3c4non(O)c4ccc31)CCCC2	24	15	3	6	54*	3
COC(=O)C[C@H]1C=C[C@@H](NC(=O)c2ccncc2)[C@@H](CO)O1	.	3	-11	.	.	.
O=[N+]([O-])c1cc(Br)c(OCc2nnc(-c3ccccc3)o2)c(Br)c1	-22	4	12	-13	7	-4
